# Measurements taken from ChEMBL document CHEMBL5724801, “EUbOPEN Chemogenomics Library - Multiplex” (2024).
# Values joined by “and” are separate entries in the source; they are usually repeats but may differ in a detail not shown here. Equal values may be shown once.
# System: HEK-293T
# Test: Multiplex assay against HEK293T
# Format: toxicity, cell-based
# Conditions: human
# In short: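 At seeding, live cells were stained with Hoechst33342, BioTracker Green Microtubule Cytoskeleton Dye, MitoTracker Red and Annexin V Alexa Fluor 680. After compound addition they were imaged on a CQ1 microscope at 37°C and 5% CO2, and CellPathfinder machine-learning gating sorted them into Hoechst high-intensity objects or normal cells, with normal cells further split into healthy, pyknosed or fragmented nuclei and pyknosed cells into mitotic or apoptotic. Tubulin, mitochondrial-mass and membrane-permeability phenotypes are given as per cents of cells with healthy nuclei.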
# [1] = 12 h, 1 µM, compound concentration 1 uM
# [2] = 12 h, 10 µM, compound concentration 10 uM
# [3] = 24 h, 1 µM, compound concentration 1 uM
# [4] = 24 h, 10 µM, compound concentration 10 uM
# [5] = 48 h, 1 µM, compound concentration 1 uM
# [6] = 48 h, 10 µM, compound concentration 10 uM
structure (smiles),measurement,setting,value
CCCCC[C@H](O)/C=C/[C@H]1[C@H](O)CC(=O)[C@@H]1CCCCCCC(=O)O [ALPROSTADIL],Population Apoptotic (%),[1],35% and 50%
same,Population Fragmented Nuclei (%),[1],7% and 6%
same,Population Healthy Nuclei (%),[1],79% and 80%
same,Population Hoechst High Intensity Objects (%),[1],7% and 6%
same,Population Membrane Permeable-Phenotype (%),[1],0%
same,Population Mitochondria Different-Phenotype (%),[1],42% and 55%
same,Population Mitotic Cells (%),[1],64% and 49%
same,Population Normal (%),[1],92% and 93%
same,Population Pyknosed Nuclei (%),[1],13%
same,Population Tubulin-Different-Phenotype (%),[1],28% and 18%
same,Total Cell Count,[1],471 and 392
same,Population Apoptotic (%),[2],33%
same,Population Fragmented Nuclei (%),[2],7%
same,Population Healthy Nuclei (%),[2],78% and 75%
same,Population Hoechst High Intensity Objects (%),[2],6% and 9%
same,Population Membrane Permeable-Phenotype (%),[2],1% and 0%
same,Population Mitochondria Different-Phenotype (%),[2],48% and 64%
same,Population Mitotic Cells (%),[2],66%
same,Population Normal (%),[2],93% and 90%
same,Population Pyknosed Nuclei (%),[2],14% and 17%
same,Population Tubulin-Different-Phenotype (%),[2],33% and 30%
same,Total Cell Count,[2],318 and 309
same,Population Apoptotic (%),[3],35% and 34%
same,Population Fragmented Nuclei (%),[3],9% and 6%
same,Population Healthy Nuclei (%),[3],79% and 85%
same,Population Hoechst High Intensity Objects (%),[3],3% and 4%
same,Population Membrane Permeable-Phenotype (%),[3],1% and 0%
same,Population Mitochondria Different-Phenotype (%),[3],22% and 35%
same,Population Mitotic Cells (%),[3],64% and 65%
same,Population Normal (%),[3],96% and 95%
same,Population Pyknosed Nuclei (%),[3],10% and 8%
same,Population Tubulin-Different-Phenotype (%),[3],15% and 14%
same,Total Cell Count,[3],605 and 526
same,Population Apoptotic (%),[4],32% and 36%
same,Population Fragmented Nuclei (%),[4],11% and 7%
same,Population Healthy Nuclei (%),[4],76% and 79%
same,Population Hoechst High Intensity Objects (%),[4],2% and 8%
same,Population Membrane Permeable-Phenotype (%),[4],0%
same,Population Mitochondria Different-Phenotype (%),[4],26% and 50%
same,Population Mitotic Cells (%),[4],67% and 63%
same,Population Normal (%),[4],97% and 91%
same,Population Pyknosed Nuclei (%),[4],12%
same,Population Tubulin-Different-Phenotype (%),[4],23% and 22%
same,Total Cell Count,[4],439 and 345
same,Population Apoptotic (%),[5],32% and 13%
same,Population Fragmented Nuclei (%),[5],13% and 16%
same,Population Healthy Nuclei (%),[5],79% and 77%
same,Population Hoechst High Intensity Objects (%),[5],2% and 3%
same,Population Membrane Permeable-Phenotype (%),[5],2% and 0%
same,Population Mitochondria Different-Phenotype (%),[5],12% and 21%
same,Population Mitotic Cells (%),[5],67% and 86%
same,Population Normal (%),[5],97% and 96%
same,Population Pyknosed Nuclei (%),[5],7% and 6%
same,Population Tubulin-Different-Phenotype (%),[5],11% and 12%
same,Total Cell Count,[5],1005 and 714
same,Population Apoptotic (%),[6],25% and 20%
same,Population Fragmented Nuclei (%),[6],15% and 14%
same,Population Healthy Nuclei (%),[6],76% and 79%
same,Population Hoechst High Intensity Objects (%),[6],2%
same,Population Membrane Permeable-Phenotype (%),[6],1% and 0%
same,Population Mitochondria Different-Phenotype (%),[6],17% and 30%
same,Population Mitotic Cells (%),[6],75% and 80%
same,Population Normal (%),[6],97%
same,Population Pyknosed Nuclei (%),[6],7% and 6%
same,Population Tubulin-Different-Phenotype (%),[6],15% and 14%
same,Total Cell Count,[6],685 and 537
COC(c1ccccc1)(c1ccccc1)[C@H](Oc1nc(C)cc(C)n1)C(=O)O [AMBRISENTAN],Population Apoptotic (%),[1],38%
same,Population Fragmented Nuclei (%),[1],7%
same,Population Healthy Nuclei (%),[1],75% and 81%
same,Population Hoechst High Intensity Objects (%),[1],6% and 11%
same,Population Membrane Permeable-Phenotype (%),[1],0%
same,Population Mitochondria Different-Phenotype (%),[1],53% and 63%
same,Population Mitotic Cells (%),[1],61%
same,Population Normal (%),[1],93% and 88%
same,Population Pyknosed Nuclei (%),[1],16% and 10%
same,Population Tubulin-Different-Phenotype (%),[1],30% and 23%
same,Total Cell Count,[1],249 and 326
same,Population Apoptotic (%),[2],33% and 56%
same,Population Fragmented Nuclei (%),[2],8% and 5%
same,Population Healthy Nuclei (%),[2],76% and 80%
same,Population Hoechst High Intensity Objects (%),[2],6% and 13%
same,Population Membrane Permeable-Phenotype (%),[2],0%
same,Population Mitochondria Different-Phenotype (%),[2],47% and 57%
same,Population Mitotic Cells (%),[2],66% and 43%
same,Population Normal (%),[2],93% and 86%
same,Population Pyknosed Nuclei (%),[2],15% and 14%
same,Population Tubulin-Different-Phenotype (%),[2],23% and 18%
same,Total Cell Count,[2],383 and 262
same,Population Apoptotic (%),[3],37% and 43%
same,Population Fragmented Nuclei (%),[3],9%
same,Population Healthy Nuclei (%),[3],76% and 82%
same,Population Hoechst High Intensity Objects (%),[3],4% and 7%
same,Population Membrane Permeable-Phenotype (%),[3],1% and 0%
same,Population Mitochondria Different-Phenotype (%),[3],30% and 39%
same,Population Mitotic Cells (%),[3],62% and 56%
same,Population Normal (%),[3],95% and 92%
same,Population Pyknosed Nuclei (%),[3],14% and 8%
same,Population Tubulin-Different-Phenotype (%),[3],19% and 16%
same,Total Cell Count,[3],313 and 404
same,Population Apoptotic (%),[4],30% and 44%
same,Population Fragmented Nuclei (%),[4],10% and 8%
same,Population Healthy Nuclei (%),[4],73% and 78%
same,Population Hoechst High Intensity Objects (%),[4],4% and 12%
same,Population Membrane Permeable-Phenotype (%),[4],0%
same,Population Mitochondria Different-Phenotype (%),[4],34% and 41%
same,Population Mitotic Cells (%),[4],69% and 55%
same,Population Normal (%),[4],95% and 87%
same,Population Pyknosed Nuclei (%),[4],15% and 12%
same,Population Tubulin-Different-Phenotype (%),[4],18% and 17%
same,Total Cell Count,[4],441 and 318
same,Population Apoptotic (%),[5],27% and 40%
same,Population Fragmented Nuclei (%),[5],17% and 12%
same,Population Healthy Nuclei (%),[5],72% and 80%
same,Population Hoechst High Intensity Objects (%),[5],2% and 3%
same,Population Membrane Permeable-Phenotype (%),[5],3% and 0%
same,Population Mitochondria Different-Phenotype (%),[5],22% and 23%
same,Population Mitotic Cells (%),[5],72% and 59%
same,Population Normal (%),[5],97% and 96%
same,Population Pyknosed Nuclei (%),[5],10% and 7%
same,Population Tubulin-Different-Phenotype (%),[5],13% and 10%
same,Total Cell Count,[5],600 and 605
same,Population Apoptotic (%),[6],26% and 53%
same,Population Fragmented Nuclei (%),[6],14%
same,Population Healthy Nuclei (%),[6],77% and 79%
same,Population Hoechst High Intensity Objects (%),[6],2% and 7%
same,Population Membrane Permeable-Phenotype (%),[6],1% and 0%
same,Population Mitochondria Different-Phenotype (%),[6],18% and 27%
same,Population Mitotic Cells (%),[6],73% and 46%
same,Population Normal (%),[6],97% and 92%
same,Population Pyknosed Nuclei (%),[6],8% and 5%
same,Population Tubulin-Different-Phenotype (%),[6],13% and 15%
same,Total Cell Count,[6],711 and 480
